Measured values: ChEMBL document CHEMBL3792358, “Computer-aided identification of new histone deacetylase 6 selective inhibitor with anti-sepsis activity” (Eur J Med Chem, 2016)
Each block holds one molecule with its values, some of them ahead of it. Activity calls are given as the source filed them. The rule behind the calls is not given here.

Legend:
[1] = molecular target: Histone deacetylase; assay type: cell-based, Homo sapiens; conditions: hela
[2] = molecular target: Histone deacetylase (Homo sapiens) (UniProt Q13547+O15379+Q9UBN7+Q92769+Q9UQL6+Q8WUI4+Q9BY41+Q96DB2+P56524+Q9UKV0+Q969S8); experiment: Competitive inhibition of HDAC in human HeLa cells using Boc-acetyl-lysine-AMC as substrate at 25 to 50 uM incubated for 30 mins in dark by Lineweaver-Burk plot analysis; assay type: cell-based
[3] = molecular target: T1, Polyamine deacetylase HDAC10 (Homo sapiens, UniProt Q969S8); experiment: Inhibition of human recombinant HDAC10 using RHK-K(Ac)-AMC as substrate
T1 sequence (Q969S8 whole entry): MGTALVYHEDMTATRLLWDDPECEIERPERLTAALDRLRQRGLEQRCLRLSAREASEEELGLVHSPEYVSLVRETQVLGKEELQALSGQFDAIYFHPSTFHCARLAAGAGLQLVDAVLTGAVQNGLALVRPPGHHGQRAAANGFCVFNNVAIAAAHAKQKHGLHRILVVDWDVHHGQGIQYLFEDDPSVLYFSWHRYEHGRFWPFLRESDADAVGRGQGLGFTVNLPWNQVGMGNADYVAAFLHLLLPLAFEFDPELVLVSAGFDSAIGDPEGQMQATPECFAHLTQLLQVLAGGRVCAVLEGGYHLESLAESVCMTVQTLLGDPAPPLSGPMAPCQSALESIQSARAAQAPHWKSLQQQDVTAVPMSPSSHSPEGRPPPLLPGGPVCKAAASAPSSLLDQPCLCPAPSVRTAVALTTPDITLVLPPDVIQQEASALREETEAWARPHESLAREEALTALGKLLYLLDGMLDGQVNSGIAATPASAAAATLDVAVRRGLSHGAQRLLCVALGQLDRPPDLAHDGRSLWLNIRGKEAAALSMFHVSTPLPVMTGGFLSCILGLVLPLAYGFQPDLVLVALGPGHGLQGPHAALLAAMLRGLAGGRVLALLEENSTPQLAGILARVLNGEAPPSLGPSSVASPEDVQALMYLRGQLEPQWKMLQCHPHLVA

[4] = molecular target: T2, Histone deacetylase 1 (Homo sapiens, UniProt Q13547); conditions: HeLa, 10 uM
T2 sequence (Q13547 whole entry): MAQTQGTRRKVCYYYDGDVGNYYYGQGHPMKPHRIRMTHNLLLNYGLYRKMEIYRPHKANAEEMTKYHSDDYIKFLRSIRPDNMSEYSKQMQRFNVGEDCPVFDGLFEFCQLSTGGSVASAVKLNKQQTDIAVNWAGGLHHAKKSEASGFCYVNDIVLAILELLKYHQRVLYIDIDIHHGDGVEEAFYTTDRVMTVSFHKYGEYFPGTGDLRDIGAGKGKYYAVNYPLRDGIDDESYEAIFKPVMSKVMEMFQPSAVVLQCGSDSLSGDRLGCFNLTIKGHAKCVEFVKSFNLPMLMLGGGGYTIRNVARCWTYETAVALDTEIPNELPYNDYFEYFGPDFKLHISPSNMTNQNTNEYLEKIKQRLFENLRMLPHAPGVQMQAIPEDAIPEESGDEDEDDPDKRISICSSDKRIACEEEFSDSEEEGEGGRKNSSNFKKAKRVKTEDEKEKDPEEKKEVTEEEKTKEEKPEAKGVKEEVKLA

[5] = molecular target: T2, Histone deacetylase 1
[6] = molecular target: Histone deacetylase 5 (Homo sapiens, UniProt Q9UQL6); experiment: Inhibition of human recombinant C-terminal His-tagged HDAC5 (657 to 1123 residues) expressed in insect cells using Boc-K(TFA)-AMC as substrate incubated for 60 mins by fluorescence assay
[7] = molecular target: T3, Histone deacetylase 8 (Homo sapiens, UniProt Q9BY41); experiment: Inhibition of human recombinant C-terminal His-tagged HDAC8 (1 to 377 residues) expressed in insect cells using RHK-K(Ac)-K(Ac)-AMC as substrate incubated for 60 mins by fluorescence assay
T3 sequence (Q9BY41 whole entry): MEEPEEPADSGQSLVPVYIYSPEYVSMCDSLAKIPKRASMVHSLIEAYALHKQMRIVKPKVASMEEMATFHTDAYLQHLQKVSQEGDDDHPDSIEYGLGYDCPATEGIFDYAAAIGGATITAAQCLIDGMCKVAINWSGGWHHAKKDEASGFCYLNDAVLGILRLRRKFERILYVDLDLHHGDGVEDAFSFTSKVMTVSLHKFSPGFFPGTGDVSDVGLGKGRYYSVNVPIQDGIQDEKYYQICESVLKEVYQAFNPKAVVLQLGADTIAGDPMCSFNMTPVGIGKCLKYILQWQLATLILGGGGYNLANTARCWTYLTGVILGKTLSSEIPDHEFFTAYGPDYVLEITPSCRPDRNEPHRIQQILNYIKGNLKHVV

[8] = molecular target: T4, Protein deacetylase HDAC6 (Homo sapiens, UniProt Q9UBN7); experiment: Inhibition of full length human recombinant N-terminal GST-tagged HDAC6 (1 to 1215 residues) expressed in sf9 cells using RHK-K(Ac)-AMC as substrate incubated for 90 mins by fluorescence assay
T4 sequence (Q9UBN7 whole entry): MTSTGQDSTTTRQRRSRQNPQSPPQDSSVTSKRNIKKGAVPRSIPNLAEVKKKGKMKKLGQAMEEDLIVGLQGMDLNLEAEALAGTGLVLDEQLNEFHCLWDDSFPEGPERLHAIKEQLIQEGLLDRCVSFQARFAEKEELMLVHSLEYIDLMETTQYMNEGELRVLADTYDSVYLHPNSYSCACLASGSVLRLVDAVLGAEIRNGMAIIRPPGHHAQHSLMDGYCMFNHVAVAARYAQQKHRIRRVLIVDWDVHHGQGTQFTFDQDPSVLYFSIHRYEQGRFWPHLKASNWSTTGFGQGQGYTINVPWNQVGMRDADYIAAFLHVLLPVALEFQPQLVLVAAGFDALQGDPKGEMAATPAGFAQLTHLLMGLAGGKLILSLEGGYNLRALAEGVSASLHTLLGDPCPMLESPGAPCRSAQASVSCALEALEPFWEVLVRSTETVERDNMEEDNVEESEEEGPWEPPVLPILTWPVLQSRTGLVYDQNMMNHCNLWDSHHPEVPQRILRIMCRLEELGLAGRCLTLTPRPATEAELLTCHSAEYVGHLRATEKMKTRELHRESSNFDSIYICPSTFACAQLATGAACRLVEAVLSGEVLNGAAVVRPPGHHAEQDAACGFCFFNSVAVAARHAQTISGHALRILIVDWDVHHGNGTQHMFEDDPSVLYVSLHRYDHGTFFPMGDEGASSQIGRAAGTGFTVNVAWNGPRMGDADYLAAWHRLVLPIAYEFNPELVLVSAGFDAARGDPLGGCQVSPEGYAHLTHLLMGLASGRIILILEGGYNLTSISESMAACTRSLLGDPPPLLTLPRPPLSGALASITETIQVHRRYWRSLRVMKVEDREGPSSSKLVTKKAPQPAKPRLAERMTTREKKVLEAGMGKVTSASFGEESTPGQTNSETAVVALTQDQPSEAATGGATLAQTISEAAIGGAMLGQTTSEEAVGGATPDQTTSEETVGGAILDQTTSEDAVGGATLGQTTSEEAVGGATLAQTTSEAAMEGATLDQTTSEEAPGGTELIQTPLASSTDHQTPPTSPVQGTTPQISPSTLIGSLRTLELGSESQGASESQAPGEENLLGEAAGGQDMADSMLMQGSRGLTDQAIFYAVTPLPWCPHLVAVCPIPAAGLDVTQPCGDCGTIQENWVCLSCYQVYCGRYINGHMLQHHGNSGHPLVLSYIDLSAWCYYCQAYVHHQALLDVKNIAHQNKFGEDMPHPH

[9] = system: RAW264.7; experiment: Antiinflammatory activity in mouse RAW264.7 cells assessed as inhibition of LPS-induced IL-6 production at 0.5 to 2.5 uM relative to control; assay type: functional
[10] = molecular target: Histone deacetylase 2 (Homo sapiens, UniProt Q92769); experiment: Inhibition of full length human recombinant C-terminal GST-tagged HDAC2 (1 to 488 residues) expressed in insect cells using RHK-K(Ac)-AMC as substrate incubated for 60 mins by fluorescence assay
Sequence of Histone deacetylase 2 (Q92769 whole entry, the tested form may be a part): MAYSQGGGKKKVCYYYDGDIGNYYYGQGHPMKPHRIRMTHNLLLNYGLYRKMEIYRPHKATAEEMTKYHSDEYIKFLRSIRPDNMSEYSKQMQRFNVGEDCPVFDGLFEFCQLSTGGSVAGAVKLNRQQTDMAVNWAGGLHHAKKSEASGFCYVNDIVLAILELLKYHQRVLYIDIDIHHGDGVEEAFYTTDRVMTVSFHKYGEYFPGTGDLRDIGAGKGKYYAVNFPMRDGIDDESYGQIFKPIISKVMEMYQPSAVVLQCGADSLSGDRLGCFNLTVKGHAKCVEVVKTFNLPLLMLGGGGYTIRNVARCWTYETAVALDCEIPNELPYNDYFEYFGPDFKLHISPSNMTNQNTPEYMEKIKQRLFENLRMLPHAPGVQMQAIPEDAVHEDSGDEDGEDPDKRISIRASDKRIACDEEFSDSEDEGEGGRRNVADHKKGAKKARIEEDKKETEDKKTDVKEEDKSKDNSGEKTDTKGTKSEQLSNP

[11] = molecular target: T5, Histone deacetylase 7 (Homo sapiens, UniProt Q8WUI4); experiment: Inhibition of human recombinant N-terminal GST-tagged HDAC7 (518 to 991 residues) expressed in insect cells using Boc-K(TFA)-AMC as substrate incubated for 60 mins by fluorescence assay
T5 sequence (Q8WUI4 whole entry): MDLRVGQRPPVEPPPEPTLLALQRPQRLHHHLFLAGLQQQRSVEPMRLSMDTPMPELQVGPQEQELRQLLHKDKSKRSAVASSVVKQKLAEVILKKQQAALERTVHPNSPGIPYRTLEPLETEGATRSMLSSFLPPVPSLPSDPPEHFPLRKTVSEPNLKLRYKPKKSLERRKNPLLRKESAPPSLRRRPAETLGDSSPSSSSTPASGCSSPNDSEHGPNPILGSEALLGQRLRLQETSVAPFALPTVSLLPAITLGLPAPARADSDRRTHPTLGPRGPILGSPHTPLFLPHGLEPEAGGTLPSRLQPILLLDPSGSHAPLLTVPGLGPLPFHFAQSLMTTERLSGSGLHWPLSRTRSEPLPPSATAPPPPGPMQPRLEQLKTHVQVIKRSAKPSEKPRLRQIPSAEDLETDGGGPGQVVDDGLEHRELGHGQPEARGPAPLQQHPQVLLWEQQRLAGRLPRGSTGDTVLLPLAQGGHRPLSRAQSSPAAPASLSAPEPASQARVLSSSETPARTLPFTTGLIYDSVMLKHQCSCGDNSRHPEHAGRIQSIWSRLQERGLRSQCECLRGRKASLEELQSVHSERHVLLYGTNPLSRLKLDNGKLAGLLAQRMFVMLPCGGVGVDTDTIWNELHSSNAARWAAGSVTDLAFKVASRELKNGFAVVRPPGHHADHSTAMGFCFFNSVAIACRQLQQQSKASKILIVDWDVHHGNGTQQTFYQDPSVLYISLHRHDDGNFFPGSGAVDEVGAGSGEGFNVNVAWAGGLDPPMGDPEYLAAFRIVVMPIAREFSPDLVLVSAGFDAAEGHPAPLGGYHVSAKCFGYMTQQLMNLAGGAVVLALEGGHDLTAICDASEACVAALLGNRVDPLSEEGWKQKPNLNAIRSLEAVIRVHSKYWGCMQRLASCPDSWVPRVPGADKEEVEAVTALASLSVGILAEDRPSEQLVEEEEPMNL

[12] = molecular target: Histone deacetylase; experiment: Inhibition of HDAC in human HeLa cells using Boc-acetyl-lysine-AMC as substrate incubated for 24 hrs by fluorometric assay; assay type: cell-based
[13] = molecular target: T2, Histone deacetylase 1; experiment: Inhibition of full length human recombinant C-terminal FLAG-His-tagged HDAC1 (1 to 482 residues) expressed in Sf21 cells using RHK-K(Ac)-AMC as substrate incubated for 60 mins by fluorescence assay
[14] = system: Mus musculus; experiment: Antiinflammatory activity in ICR mouse model of LPS-induced endotoxemia assessed as inhibition of LPS-induced IL-6 mRNA expression in liver at 10 mg/kg, ip administered 2 hrs before and immediately after LPS injection by RT-PCR method; assay type: functional, organism-based
In short: (§1)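 Male ICR mice (27–29 g) given LPS; drug i.p. in 5% DMSO/saline 2 h before and immediately after LPS. Liver collected 6 h after LPS. Total RNA extracted and reverse-transcribed to cDNA; TNF-α and IL-6 mRNA measured by real-time RT-PCR relative to vehicle control.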

[15] = molecular target: Histone deacetylase 3/Nuclear receptor corepressor 2 (HDAC3/NCoR2) (Homo sapiens, UniProt O15379); assay type: cell-based
Sequence of Histone deacetylase 3/Nuclear receptor corepressor 2 (HDAC3/NCoR2) (O15379 whole entry): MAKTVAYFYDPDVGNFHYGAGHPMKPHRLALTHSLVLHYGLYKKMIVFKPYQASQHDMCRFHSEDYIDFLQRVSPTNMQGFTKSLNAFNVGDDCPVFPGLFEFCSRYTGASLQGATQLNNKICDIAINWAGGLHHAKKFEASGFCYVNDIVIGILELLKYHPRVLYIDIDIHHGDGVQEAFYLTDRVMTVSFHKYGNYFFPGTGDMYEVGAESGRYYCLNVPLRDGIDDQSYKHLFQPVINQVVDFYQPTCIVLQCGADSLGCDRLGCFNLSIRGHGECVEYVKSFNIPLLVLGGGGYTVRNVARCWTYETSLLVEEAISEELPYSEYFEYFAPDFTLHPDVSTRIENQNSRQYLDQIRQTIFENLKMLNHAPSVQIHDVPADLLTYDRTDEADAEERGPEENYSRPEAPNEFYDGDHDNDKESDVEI
Sequence of Histone deacetylase 3/Nuclear receptor corepressor 2 (HDAC3/NCoR2) (Q9Y618 whole entry, further chain): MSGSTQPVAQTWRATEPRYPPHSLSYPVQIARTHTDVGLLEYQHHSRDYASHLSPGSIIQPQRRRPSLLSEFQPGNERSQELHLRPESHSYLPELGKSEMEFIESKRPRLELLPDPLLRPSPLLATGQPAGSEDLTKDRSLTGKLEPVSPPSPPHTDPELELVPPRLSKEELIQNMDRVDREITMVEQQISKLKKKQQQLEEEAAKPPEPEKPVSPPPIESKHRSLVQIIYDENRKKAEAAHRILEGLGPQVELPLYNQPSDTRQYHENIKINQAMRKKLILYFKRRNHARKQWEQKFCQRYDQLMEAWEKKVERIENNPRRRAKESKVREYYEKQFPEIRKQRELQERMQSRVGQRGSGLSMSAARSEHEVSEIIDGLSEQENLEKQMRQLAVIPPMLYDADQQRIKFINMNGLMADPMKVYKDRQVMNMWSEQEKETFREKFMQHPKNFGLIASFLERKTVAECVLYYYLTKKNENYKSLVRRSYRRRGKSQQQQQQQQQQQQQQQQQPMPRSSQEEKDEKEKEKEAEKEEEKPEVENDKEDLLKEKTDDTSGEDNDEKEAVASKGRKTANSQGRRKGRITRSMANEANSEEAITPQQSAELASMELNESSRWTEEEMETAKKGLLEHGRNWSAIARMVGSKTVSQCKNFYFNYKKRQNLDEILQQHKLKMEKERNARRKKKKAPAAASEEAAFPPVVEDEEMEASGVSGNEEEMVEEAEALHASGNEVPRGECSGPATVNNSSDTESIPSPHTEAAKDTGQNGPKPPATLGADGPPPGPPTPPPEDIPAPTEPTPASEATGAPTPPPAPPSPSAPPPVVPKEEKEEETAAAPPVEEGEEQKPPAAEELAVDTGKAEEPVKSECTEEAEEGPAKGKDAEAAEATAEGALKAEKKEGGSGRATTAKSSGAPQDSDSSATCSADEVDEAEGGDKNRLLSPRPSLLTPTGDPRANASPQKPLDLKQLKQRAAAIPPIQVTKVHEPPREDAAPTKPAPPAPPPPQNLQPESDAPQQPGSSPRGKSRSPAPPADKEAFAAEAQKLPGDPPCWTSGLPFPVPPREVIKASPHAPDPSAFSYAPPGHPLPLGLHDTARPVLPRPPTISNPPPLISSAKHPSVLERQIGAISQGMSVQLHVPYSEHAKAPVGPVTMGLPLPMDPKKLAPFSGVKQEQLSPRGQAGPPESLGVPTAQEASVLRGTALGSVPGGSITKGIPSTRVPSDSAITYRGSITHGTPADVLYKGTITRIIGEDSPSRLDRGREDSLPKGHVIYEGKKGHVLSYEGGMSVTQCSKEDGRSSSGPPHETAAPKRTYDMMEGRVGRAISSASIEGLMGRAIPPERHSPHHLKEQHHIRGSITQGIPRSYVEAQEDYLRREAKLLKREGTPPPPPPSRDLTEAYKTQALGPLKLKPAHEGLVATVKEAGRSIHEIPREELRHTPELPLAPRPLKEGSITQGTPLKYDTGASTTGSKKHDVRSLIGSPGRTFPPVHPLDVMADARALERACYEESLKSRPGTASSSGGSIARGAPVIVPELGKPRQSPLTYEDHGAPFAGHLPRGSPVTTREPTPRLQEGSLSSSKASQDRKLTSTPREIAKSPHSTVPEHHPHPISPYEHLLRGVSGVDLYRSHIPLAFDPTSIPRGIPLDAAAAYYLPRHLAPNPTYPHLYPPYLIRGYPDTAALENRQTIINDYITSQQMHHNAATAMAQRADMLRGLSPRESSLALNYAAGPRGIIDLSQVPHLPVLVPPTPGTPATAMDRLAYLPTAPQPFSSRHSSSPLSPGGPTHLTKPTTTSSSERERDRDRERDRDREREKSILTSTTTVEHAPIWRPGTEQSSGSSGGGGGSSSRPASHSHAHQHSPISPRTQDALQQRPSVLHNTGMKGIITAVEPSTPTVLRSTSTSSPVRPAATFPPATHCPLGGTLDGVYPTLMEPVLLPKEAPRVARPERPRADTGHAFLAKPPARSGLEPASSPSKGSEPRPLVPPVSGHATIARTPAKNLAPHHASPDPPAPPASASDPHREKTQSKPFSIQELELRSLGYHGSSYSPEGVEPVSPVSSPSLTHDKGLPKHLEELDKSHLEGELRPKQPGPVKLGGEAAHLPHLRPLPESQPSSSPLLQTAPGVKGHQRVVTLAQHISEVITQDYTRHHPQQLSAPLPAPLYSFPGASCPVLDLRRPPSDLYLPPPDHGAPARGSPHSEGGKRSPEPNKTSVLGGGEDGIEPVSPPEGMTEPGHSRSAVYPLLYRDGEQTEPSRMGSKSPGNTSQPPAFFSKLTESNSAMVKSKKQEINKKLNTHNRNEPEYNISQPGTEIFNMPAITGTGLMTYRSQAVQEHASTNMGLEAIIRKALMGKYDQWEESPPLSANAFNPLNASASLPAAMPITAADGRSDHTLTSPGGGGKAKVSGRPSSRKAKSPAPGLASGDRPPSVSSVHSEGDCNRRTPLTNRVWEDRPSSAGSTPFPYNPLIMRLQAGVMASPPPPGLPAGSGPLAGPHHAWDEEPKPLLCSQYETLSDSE

[16] = system: Mus musculus; experiment: Antiinflammatory activity in ICR mouse model of LPS-induced endotoxemia assessed as inhibition of LPS-induced TNF-alpha mRNA expression in liver at 10 mg/kg, ip administered 2 hrs before and immediately after LPS injection by RT-PCR method; assay type: functional, organism-based
In short: as §1

[17] = system: Mus musculus; experiment: Anti-sepsis activity in ICR mouse model of LPS-induced endotoxemia assessed as increase in survival rate at 20 mg/kg, ip administered 2 hrs before and immediately after LPS injection measured up to 10 days; assay type: functional
In short: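 Male ICR mice (27–29 g), LPS from E. coli O111:B4. Dosing was i.p. in vehicle (5% DMSO in saline) at 5, 10 or 20 mg/kg, given 2 h before and immediately after LPS. Groups were vehicle control, LPS, and LPS plus drug. Survival was followed up to 10 days and compared by log-rank analysis.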

[18] = system: RAW264.7; experiment: Antiinflammatory activity in mouse RAW264.7 cells assessed as inhibition of LPS-induced NO production at 0.5 to 2.5 uM relative to control; assay type: functional
[19] = molecular target: T6, Histone deacetylase 11 (Homo sapiens, UniProt Q96DB2); experiment: Inhibition of human recombinant N-terminal His-tagged HDAC11 (1 to 347 residues) expressed in insect cells/baculovirus expression system using RHK-K(Ac)-AMC as substrate by fluorescence assay
T6 sequence (Q96DB2 whole entry): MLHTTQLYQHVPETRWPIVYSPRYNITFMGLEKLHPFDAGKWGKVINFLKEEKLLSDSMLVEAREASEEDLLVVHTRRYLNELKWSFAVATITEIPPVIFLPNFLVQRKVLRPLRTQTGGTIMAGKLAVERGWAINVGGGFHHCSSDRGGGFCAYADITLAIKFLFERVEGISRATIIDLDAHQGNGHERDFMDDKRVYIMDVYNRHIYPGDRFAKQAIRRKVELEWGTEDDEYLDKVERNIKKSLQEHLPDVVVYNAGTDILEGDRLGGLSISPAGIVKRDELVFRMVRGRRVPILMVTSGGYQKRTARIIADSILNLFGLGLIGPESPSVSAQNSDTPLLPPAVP

[20] = molecular target: Histone deacetylase 9 (Homo sapiens, UniProt Q9UKV0); experiment: Inhibition of human recombinant HDAC9 using trifluoroacetyl lysine as substrate
[21] = molecular target: Histone deacetylase 4 (Homo sapiens, UniProt P56524); experiment: Inhibition of human recombinant N-terminal GST-tagged C-terminal His-tagged HDAC4 (627 to 1084 residues) expressed in insect cells using Boc-K(TFA)-AMC as substrate incubated for 60 mins by fluorescence assay
Sequence of Histone deacetylase 4 (P56524 whole entry, the tested form may be a part): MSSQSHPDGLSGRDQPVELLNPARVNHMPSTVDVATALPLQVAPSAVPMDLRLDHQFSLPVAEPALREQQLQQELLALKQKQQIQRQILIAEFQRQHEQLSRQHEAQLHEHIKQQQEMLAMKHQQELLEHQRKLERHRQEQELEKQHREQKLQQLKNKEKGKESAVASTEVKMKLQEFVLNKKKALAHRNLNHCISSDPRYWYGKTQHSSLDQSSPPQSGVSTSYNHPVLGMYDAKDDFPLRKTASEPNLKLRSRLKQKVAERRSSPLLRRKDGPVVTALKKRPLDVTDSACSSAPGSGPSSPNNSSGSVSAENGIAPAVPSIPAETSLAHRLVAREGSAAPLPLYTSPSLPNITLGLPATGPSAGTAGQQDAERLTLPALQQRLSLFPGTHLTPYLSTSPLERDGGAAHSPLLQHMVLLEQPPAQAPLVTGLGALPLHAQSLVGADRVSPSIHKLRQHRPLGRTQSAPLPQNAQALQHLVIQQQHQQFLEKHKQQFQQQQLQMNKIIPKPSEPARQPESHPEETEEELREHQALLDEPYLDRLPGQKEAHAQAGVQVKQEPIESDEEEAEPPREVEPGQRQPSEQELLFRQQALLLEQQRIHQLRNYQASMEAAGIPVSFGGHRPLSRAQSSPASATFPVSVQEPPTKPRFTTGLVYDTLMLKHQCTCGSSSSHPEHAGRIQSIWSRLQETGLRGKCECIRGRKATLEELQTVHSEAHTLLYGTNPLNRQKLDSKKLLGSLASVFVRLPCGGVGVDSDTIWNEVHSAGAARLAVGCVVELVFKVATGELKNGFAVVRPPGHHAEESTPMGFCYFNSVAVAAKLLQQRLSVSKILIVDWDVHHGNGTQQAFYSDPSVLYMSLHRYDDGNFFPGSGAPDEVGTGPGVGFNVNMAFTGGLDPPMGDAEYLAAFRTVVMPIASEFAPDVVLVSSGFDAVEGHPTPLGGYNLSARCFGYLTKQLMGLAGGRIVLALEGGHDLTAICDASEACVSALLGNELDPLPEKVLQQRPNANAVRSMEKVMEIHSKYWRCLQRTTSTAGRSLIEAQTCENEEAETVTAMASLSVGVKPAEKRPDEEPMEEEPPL

[22] = molecular target: T4, Protein deacetylase HDAC6; experiment: Inhibition of recombinant human HDAC6 using Fluor de Lys-SIRT1 as substrate incubated for 15 mins by fluorescence assay
[23] = system: HeLa; experiment: Cytotoxicity against human HeLa cells by MTS assay; assay type: cell-based
[24] = system: RAW264.7; experiment: Antiinflammatory activity in mouse RAW264.7 cells assessed as inhibition of LPS-induced TNF-alpha production at 0.5 to 2.5 uM relative to control; assay type: functional

IC50 [1]: 29.8 µM | inhibition [2]: Active
SMILES: Cc1ncsc1CCn1cc(NC(=O)CCS/C=C\c2ccccc2)cn1

IC50 [1]: 19.18 µM | inhibition [2]: Active
SMILES: O=C(CCS/C=C/c1ccccc1)NCCSCc1ccco1

SMILES: O=C(CCCc1csc(/C=C/c2ccccc2)n1)NO
IC50 [3]: 78.3 µM | inhibition [4]: inactive | IC50 [5]: 13.8 µM | IC50 [6]: 26.6 µM | IC50 [7]: 1.54 µM | IC50 [8]: 0.567 µM | inhibition (INH) [9]: 50% | IC50 [10]: > 10 µM | IC50 [11]: Not Active | IC50 [12]: 0.37 µM | IC50 [13]: > 10 µM | inhibition [14]: Active | IC50 [15]: 17.8 µM | inhibition [16]: Active | Activity [17]: 40% | inhibition (INH) [18]: 50% | IC50 [19]: 32.8 µM | IC50 [20]: Not Active | IC50 [21]: 19.7 µM | IC50 [22]: 0.199 µM | IC50 [23]: 52 µM | inhibition (INH) [24]: 50% | IC50 [1]: 1.48 µM

IC50 [1]: 3.7 µM
SMILES: O=C(CCS/C=C/c1ccccc1)NO
